Measured values taken from ChEMBL document CHEMBL1121486, “Synthesis of nitrosourea derivatives of pyridine and piperidine as potential anticancer agents” (1980).
Where “and” joins values, the source holds several entries; their conditions need not be identical. Equal entries are not always repeated.

Columns and labels:
Mus musculus [1] = assay: Compound tested for the effect on total white blood cell count and reported as percentage change from control on day 7 at 53 mg/kg (ip); format: functional
How it was run: (§1)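 Total white blood cell count in mice. Treatment was intraperitoneal at the listed mg/kg doses, 10 mice per group. Counts were taken on days 3, 5 and 7 and expressed as % change from control, with the control being each group's predose value. Significance was taken at p ≤ 0.05.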

Mus musculus [2] = assay: Compound tested for the effect on total white blood cell count and reported as percentage change from control on day 5 at 106 mg/kg (ip); format: functional; how it was run: as §1
P388 [3] = assay: Compound tested for toxicity against mouse P388 cell (Intraperitoneally implanted) after single ip injection on day 1 at optimal dose (OD) of 100 mg/kg on the 5th day after the injection of the compound; (6/6); format: functional; conditions: route intraperitoneal
P388 [4] = assay: The effect of compound on P388 cell after single dose injected intraperitoneally on day 1 […] at OD of 100 mg/kg; format: functional, Mus musculus; conditions: route intraperitoneal
How it was run: (§2)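 Mice bore intraperitoneally implanted P-388 leukaemia and were dosed across a mg/kg range, with an optimum dose picked. Toxicity survivors were scored on day 5 after injection. Outcomes were T – C animal weight difference (g) and % T/C. A cure was a 30-day survivor.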

L1210 [5] = assay: Compound tested for activity against mouse leukemia L1210 tumor (Intraperitoneally implanted) after single ip injection on day 1 at optimal dose of 100 mg/kg (Dose range 200-12.5); format: functional; conditions: route intraperitoneal
How it was run: (§3)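 L1210 leukaemia implanted intraperitoneally in mice. Compound given over a dose range (mg/kg); optimum dose selected. Survivors for toxicity recorded day 5 post-injection. Measures: T – C body weight difference (g), % T/C, and cures, defined as 30-day survivors.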

3EM 37 [6] = assay: Compound tested for activity against 3EM 37 mouse ependymoblastoma after single ip injection on day 1 at optimal dose of 100 mg/kg (Dose range 200-12.5); format: functional; conditions: route intraperitoneal
L1210 [7] = assay: The effect of compound on mouse leukemia L1210 tumor (Intraperitoneally implanted)after single dose injected intraperitoneally on day 1 […] at OD of 100 mg/kg; format: functional; conditions: route intraperitoneal
Mus musculus [8] = assay: Compound tested for the effect on total white blood cell count and reported as percentage change from control on day 5 at 13.25 mg/kg (ip); format: functional; how it was run: as §1
Mus musculus [9] = assay: Compound tested for the effect on total white blood cell count and reported as percentage change from control on day 7 at 13.25 mg/kg (ip); format: functional; how it was run: as §1
L1210 [10] = assay: Compound tested for toxicity against mouse leukemia L1210 tumor (Intraperitoneally implanted) after single ip injection on day 1 at optimal dose (OD) of 100 mg/kg on the 5th day after the injection of the compound; (6/6); format: functional; conditions: route intraperitoneal
3EM 37 [11] = assay: Effect of compound on 3EM 37 mouse ependymoblastoma after single ip injection on day 1 recorded as animal weight difference of the treated and the control (T-C) at OD of 100 mg/kg; format: functional; conditions: route intraperitoneal
[12] = system: Lewis lung carcinoma cell line; assay: Effect of compound on Lewis Lung carcinoma after single dose injected intraperitoneally on day 1 recorded as animal weight difference of the treated and the control (T-C) at OD of 64 mg/kg; format: functional, Mus musculus; conditions: route intraperitoneal
[13] = system: Lewis lung carcinoma cell line; assay: Compound tested for activity against Lewis lung carcinoma after single ip injection on day 1 at optimal dose of 64 mg/kg (Dose range 64-2); conditions: route intraperitoneal
Mus musculus [14] = assay: Compound tested for the effect on total white blood cell count and reported as percentage change from control on day 3 at 53 mg/kg (ip); format: functional; how it was run: as §1
L1210 [15] = assay: Compound tested for toxicity against mouse leukemia L1210 tumor (Intracerebrally implanted) after single ip injection on day 1 at optimal dose (OD) of 100 mg/kg on the 5th day after the injection of the compound; (6/6); format: functional; conditions: route intraperitoneal
P388 [16] = assay: Compound tested for activity against mouse leukemia L1210 tumor (Intraperitoneally implanted) after single ip injection on day 1 at optimal dose of 100 mg/kg (Dose range 200-6.25); format: functional; conditions: route intraperitoneal; how it was run: as §3
[17] = system: Lewis lung carcinoma cell line; assay: Effect of compound on Lewis Lung carcinoma after single dose injected intraperitoneally on day 1 recorded as percentage of cured animals at OD of 64 mg/kg; conditions: Mus musculus, route intraperitoneal
Mus musculus [18] = assay: Compound tested for the effect on total white blood cell count and reported as percentage change from control on day 3 at 26.5 mg/kg (ip); format: functional; how it was run: as §1
Mus musculus [19] = assay: Compound tested for the effect on total white blood cell count and reported as percentage change from control on day 3 at 106 mg/kg (ip); format: functional; how it was run: as §1
P388 [20] = assay: Effect of compound on P388 cell after single ip injection on day 1 recorded as animal weight difference of the treated and the control (T-C) at OD of 100 mg/kg; format: functional, Mus musculus; conditions: route intraperitoneal; how it was run: as §2
Mus musculus [21] = assay: Compound tested for the effect on total white blood cell count and reported as percentage change from control on day 3 at 13.25 mg/kg (ip); format: functional; how it was run: as §1
L1210 [22] = assay: Compound tested for activity against mouse leukemia L1210 tumor (Intracerebrally implanted) after single ip injection on day 1 at optimal dose of 100 mg/kg (Dose range 200-12.5); format: functional; conditions: route intraperitoneal
Mus musculus [23] = assay: Compound tested for the effect on total white blood cell count and reported as percentage change from control on day 7 at 106 mg/kg (ip); format: functional; how it was run: as §1
3EM 37 [24] = assay: Effect of compound on 3EM 37 mouse ependymoblastoma after single ip injection on day 1 recorded as percentage of cured animals at OD of 100 mg/kg; format: functional; conditions: route intraperitoneal
3EM 37 [25] = assay: Compound tested for toxicity against 3EM 37 Mouse Ependymoblastoma after single ip injection on day 1 at optimal dose (OD) of 100 mg/kg on the 5th day after the injection of the compound; (10/10); format: functional; conditions: route intraperitoneal
Mus musculus [26] = assay: Compound tested for the effect on total white blood cell count and reported as percentage change from control on day 5 at 53 mg/kg (ip); format: functional; how it was run: as §1
Mus musculus [27] = assay: Compound tested for the effect on total white blood cell count and reported as percentage change from control on day 3 at 75 mg/kg (ip); format: functional; how it was run: as §1
Mus musculus [28] = assay: Compound tested for the effect on total white blood cell count and reported as percentage change from control on day 7 at 37.5 mg/kg (ip); format: functional; how it was run: as §1
L1210 [29] = assay: Compound tested for activity against mouse leukemia L1210 tumor (Intraperitoneally implanted) after single ip injection on day 1 at optimal dose of 100 mg/kg (Dose range 100-6.25); format: functional; conditions: route intraperitoneal; how it was run: as §3
Mus musculus [30] = assay: Compound tested for the effect on total white blood cell count and reported as percentage change from control on day 3 at 37.5 mg/kg (ip); format: functional; how it was run: as §1
[31] = system: Lewis lung carcinoma cell line; assay: Effect of compound on Lewis Lung carcinoma after single ip injection on day 1 recorded as animal weight difference of the treated and the control (T-C) at OD of 64-2 mg/kg; format: functional, Mus musculus
Mus musculus [32] = assay: Compound tested for the effect on total white blood cell count and reported as percentage change from control on day 7 at 8.38 mg/kg (ip); format: functional; how it was run: as §1
Mus musculus [33] = assay: Compound tested for the effect on total white blood cell count and reported as percentage change from control on day 3 at 8.38 mg/kg (ip); format: functional; how it was run: as §1
L1210 [34] = assay: The effect of compound on mouse leukemia L1210 tumor (Intracerebrally implanted) after single dose injected intraperitoneally on day 1 […] at OD of 100 mg/kg; format: functional; conditions: route intraperitoneal
[35] = system: Lewis lung carcinoma cell line; assay: Effect of compound on Lewis Lung carcinoma after single dose injected intraperitoneally on day 1 recorded as percentage of cured animals at OD of 64 mg/kg; conditions: Mus musculus, route intraperitoneal; remark: listed apart in the source
L1210 [36] = assay: Effect of compound on mouse leukemia L1210 tumor (Intraperitoneally implanted) after single dose injected intraperitoneally on day 1 recorded as animal weight difference of the treated and the control (T-C) at OD of 100 mg/kg; format: functional; conditions: route intraperitoneal; how it was run: as §3
Mus musculus [37] = assay: Compound tested for the effect on total white blood cell count and reported as percentage change from control on day 7 at 75 mg/kg (ip); format: functional; how it was run: as §1
Mus musculus [38] = assay: Compound tested for the effect on total white blood cell count and reported as percentage change from control on day 3 at 18.75 mg/kg (ip); format: functional; how it was run: as §1
Mus musculus [39] = assay: Compound tested for the effect on total white blood cell count and reported as percentage change from control on day 5 at 37.5 mg/kg (ip); format: functional; how it was run: as §1
Mus musculus [40] = assay: Compound tested for the effect on total white blood cell count and reported as percentage change from control on day 5 at 18.75 mg/kg (ip); format: functional; how it was run: as §1
3EM 37 [41] = assay: Compound tested for toxicity against 3EM 37 mouse ependymoblastoma after single ip injection on day 1 at optimal dose (OD) of 100 mg/kg on the 5th day after the injection of the compound; (10/10); conditions: route intraperitoneal
Mus musculus [42] = assay: Compound tested for the effect on total white blood cell count and reported as percentage change from control on day 5 at 75 mg/kg (ip); format: functional; how it was run: as §1
[43] = system: 3EM 37 ependymoblastoma (Mus musculus); assay: Compound tested for activity against 3EM 37 mouse ependymoblastoma after single ip injection on day 1 at optimal dose of 100 mg/kg (Dose range 200-12.5); conditions: route intraperitoneal
Mus musculus [44] = assay: Compound tested for the effect on total white blood cell count and reported as percentage change from control on day 7 at 18.75 mg/kg (ip); format: functional; how it was run: as §1
Mus musculus [45] = assay: Compound tested for the effect on total white blood cell count and reported as percentage change from control on day 5 at 8.38 mg/kg (ip); format: functional; how it was run: as §1

O=C(O)/C=C\C(=O)O.O=NN(CCCl)C(=O)NC1CCN(Cc2ccccc2)CC1 was tested, and the Change (Mus musculus [1]) was 14% and 7%, the Change (Mus musculus [2]) was -35% and the Survival (P388 [3]) was 6. For the same compound, the T/C (P388 [4]) was 361%, the Optimal dose (L1210 [5]) was 100 mg/kg and the Optimal dose (3EM 37 [6]) was 100 mg/kg. The T/C (L1210 [7]; 100 mg/kg) was 379% and 151%, the Change (Mus musculus [8]) was 18% and the Change (Mus musculus [9]) was 8%. For the same compound, the Survival (L1210 [10]) was 6, the T-C (3EM 37 [11]) was -1.2 g and the T-C [12] was -2.9 g. The Optimal dose [13] was 64 mg/kg, the Change (Mus musculus [14]) was -22% and the Survival (L1210 [15]) was 6. The Optimal dose (P388 [16]) was 100 mg/kg, the T/C [17] was greater than 353% and the Change (Mus musculus [18]) was 12%. The Change (Mus musculus [19]) was -67%, the T-C (P388 [20]) was -4.5 g and the Change (Mus musculus [21]) was 3%. The Optimal dose (L1210 [22]) was 100 mg/kg, the Change (Mus musculus [23]) was 1% and the T/C (3EM 37 [24]) was 242%. The Survival (3EM 37 [25]) was 10 and the Change (Mus musculus [26]) was -5% and 5%.
O=C(O)/C=C\C(=O)O.O=NN(CCCl)C(=O)NC1CCCN(Cc2ccccc2)C1 (stereo unspecified) showed a Change (Mus musculus [27]) of -63%, a Change (Mus musculus [28]) of 60% and an Optimal dose (L1210 [29]) of 100 mg/kg. The Change (Mus musculus [30]) was -20%, the Optimal dose [31] was 64 mg/kg and the Change (Mus musculus [32]) was 23%. The Change (Mus musculus [33]) was -19%, the T/C (L1210 [7]) was 340% and the T/C (L1210 [34]) was 192%. It also gave a Survival (L1210 [10]) of 6, a T/C [35] of 259% and a T-C (L1210 [36]) of -5 g. The Change (Mus musculus [37]) was 11%, the Change (Mus musculus [38]) was -26% and the Change (Mus musculus [39]) was 16%. It also gave a T-C [12] of -3.7 g, a Survival (L1210 [15]) of 6 and a Change (Mus musculus [40]) of -5%. It also gave a Survival (3EM 37 [41]) of 10, an Optimal dose (L1210 [22]) of 100 mg/kg and a Change (Mus musculus [42]) of -45%. It also gave a T/C (3EM 37 [24]) of 223%, an Optimal dose [43] of 100 mg/kg and a Change (Mus musculus [44]) of 40%. It also gave a Change (Mus musculus [45]) of 15%.
